Dynein cargo inh = dynein cargo transport inhibition. AID 1381. 220,000 tested, 0.47% active. 3617.4 mouse cells, GR-EGFP nuclear translocation imaging; test concentration mostly 20 µM; stimulated with dexamethasone, 1 µM; hits give low values. z-score, hits read low;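 active = plate z-score of nuclear minus cytoplasmic receptor signal below a set negative limit, without overly bright fluorescence or cell loss, cut at about -3.5 in these data, passing the limit was not always enough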;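 also: z-score of nuclear minus cytoplasmic ring GR-EGFP intensity difference per well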
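Buffer or medium: tet-free medium with charcoal-stripped serum / Also added: dexamethasone agonist, 1.0 µM final, for 30 min / Timing: induction 48 h, compound 1 h, agonist 30 min / Measured by: high-content fluorescence imaging after fixation / Read-out: nuclear-to-cytoplasmic GR-EGFP distribution per well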
Autophagy HCS = alters autophagy in cells; AID 463193; MEF GFP-LC3 puncta imaging; test concentration mostly 10 µM; calls only at 10 µM (by protocol); 190,000 tested, 0.98% active;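 active = percentage of spot-positive cells more than 3 SD above its plate mean, without a fluorescence outlier flag or 80% toxicity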
Lmaj promast = Leishmania major promastigote growth inhibition. Leishmania major promastigotes, resazurin fluorescence viability. inhibition, % at 10 µM. 200,000 tested, 9% active. AID 1063; in the data active = inhibition above about 50%;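 also: promastigotes grown with compound for 44 hours at 28 °C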
b-catenin transl = modulators of beta-catenin nuclear translocation; HeLa beta-catenin nuclear translocation, immunofluorescence imaging; nuclear translocation activity, % at 5 µM; 190,000 tested, 0.3% active; AID 1665;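 active = nuclear translocation activity above 50% at 5 µM, with a well cell count of 50 or more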;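 also: per-cell ratio of nuclear to cytoplasmic median beta-catenin stain intensity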
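System: Human HeLa cells, endogenous beta-catenin | Compound dosing: 5 µM primary, 0.02–20 µM confirmation | Timing: 24 h compound exposure at 37°C, 5% CO2 | Measured by: Fluorescence imaging of beta-catenin antibody stain plus DAPI | Read-out basis: % activation of per-cell nuclear versus cytoplasmic median beta-catenin signal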
MT stabilize HCS = stabilizes microtubules in HeLa cells. AID 2205. % tubulin-high responders, % at 10 µM. 200,000 tested, 0.83% active. HeLa tubulin immunostaining HCS, 24 h; share of cells brighter than vehicle mean+2SD;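 active = plate Z-score above 3 for both tubulin-high and condensed-nucleus cell shares, with cell loss under 80%, at 10 µM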;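 also: anti alpha tubulin signal scored within the nucleus-defined area of each cell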
CHOP inh = inhibitors of CHOP induction in ER stress response; CHO-K1 CHOP-promoter luciferase, tunicamycin-induced, 15-18 h; inhibition, % at 10 µM; 220,000 tested, 3.8% active; AID 2732;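 active = compounds that reduced the stress-induced luciferase reporter signal by more than about 70% of percent inhibition, limit read from the data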
Large screens that a line does not name were inactive. Hits are enriched below; roughly 12% of the tested compounds scored in any of these assays.

CC1=NC(=O)C(N=Nc2cccc3ccccc23)N1c1ccccc1 (centres undefined)	none (no result: b-catenin transl, CHOP inh)
O=C(CSc1cc(Cl)ccc1Cl)NCC(=O)Nc1ccc(F)c(F)c1F	CHOP inh 72
O=C(NCCCn1ccnc1)c1cc(-c2ccc(Cl)cc2)nc2ccccc12	Lmaj promast 98
Cc1cccc(NC(=S)N(CCN(C)C)Cc2cc3cccc(C)c3[nH]c2=O)c1	Lmaj promast 95
Cc1cccn2c(=O)c3cc(C(N)=S)c(=N)n(CCCN4CCOCC4)c3nc12	Lmaj promast 64
CCOc1ccc2cc(C#N)c(SCC(=O)N3CCCC3)nc2c1	none (no result: b-catenin transl, CHOP inh)
O=C(CCSCc1ccc(Cl)cc1)NCc1cccnc1	none
NNC(=O)Cn1c(-c2ccccc2)cc(=O)n2ncnc12	none (no result: Autophagy HCS, Lmaj promast, MT stabilize HCS)
Cc1ccc(NC(=O)C2CC(=O)Nc3nncn32)cc1 (centres undefined)	none
COC(=O)[C@@]1(Cc2ccccc2)[C@H]2c3cc(C(=O)N4CCCC4)n(CCSCCO)c3C[C@H]2CN1C(=O)c1ccccc1	Autophagy HCS active
CCCCOC(=O)N/N=C/C=C/c1ccccc1	none
COc1ccccc1NC(=O)c1ccc([N+](=O)[O-])cc1[N+](=O)[O-]	Lmaj promast 85.0 (no result: b-catenin transl)
C=CCc1ccc(OCC(O)COCC)c(OC)c1 (centres undefined)	none
Cn1c(=O)n(CC(=O)N2CCOCC2)c2ccccc21	none
Cn1cc(/C=C(\C#N)C(=O)Nc2cccc([N+](=O)[O-])c2)c2ccccc21	Autophagy HCS active
COC(=O)c1ccc(NC(=O)C(=O)N2CCN(C(=S)Nc3ccc(C)cc3)CC2)cc1	Lmaj promast 66.0
CCc1nnc(NS(=O)(=O)c2ccc(NC(=O)/C=C/c3ccc(OC)cc3OC)cc2)s1	none
N#Cc1cccnc1N1CCN(C(=O)c2ccco2)CC1	none (no result: Autophagy HCS, Lmaj promast, MT stabilize HCS)
O=C(NC1CCN(Cc2ccccc2)CC1)c1ccc(S(=O)(=O)NCc2ccco2)cc1	Autophagy HCS active, Lmaj promast 78
Cc1cc(OCCCn2ccnc2)cc(C)c1Cl	Lmaj promast 89
N#CCCN(Cc1cccnc1)C(=O)Nc1ccc(Cl)c(Cl)c1	Lmaj promast 94.6
CC(/C=C/c1ccccc1F)=N\NC(=O)c1cccc(F)c1	Lmaj promast 90
Cc1ccc(Cn2c(CN3CCN(C(=O)c4ccco4)CC3)nc3c2c(=O)n(C)c(=O)n3C)cc1	Lmaj promast 78 (no result: b-catenin transl)
Nc1ccc2c3c(cccc13)CC2	none
O=C1c2oc3ccccc3c(=O)c2C(c2cccs2)N1CCCN1CCOCC1 (centres undefined)	CHOP inh 80
CCOC(=O)c1cc(-c2ccccc2)n(CC(=O)Nc2ccc(OC)c(OC)c2)c1C	CHOP inh 100
COc1ccc(S(=O)(=O)NC(CC(=O)N2CCc3ccccc32)c2ccco2)cc1 (centres undefined)	Lmaj promast 76 (no result: b-catenin transl)
C/C(=N/NC(=O)c1cccs1)c1cccs1	none (no result: Autophagy HCS, Lmaj promast, MT stabilize HCS)
CCOC(=O)c1c(NC(=S)Nc2ccc(F)cc2)sc2c1CCC2	CHOP inh 74 (no result: b-catenin transl)
CCCC(=O)NC(c1ccco1)c1cc([N+](=O)[O-])c2cccnc2c1O (centres undefined)	none
COCC(C)N=C1NN=C(c2cc(C)n(Cc3ccccc3Cl)c2C)CS1 (centres undefined)	Lmaj promast 64
CCOC(=O)c1c(CN2CCCCC2)n(C)c2cc(Br)c(OC)cc12	Lmaj promast 99
COC(=O)COc1ccccc1/C=C1/NC(=O)NC1=O	Lmaj promast 53 (no result: b-catenin transl)
COC(=O)CCC(=O)Nc1sc(C)c(C)c1C(N)=O	none
CCNC(=S)N1CCc2cc(OC)c(OC)cc2C1COc1ccc(OC)cc1 (centres undefined)	Lmaj promast 68
CCCCNC(=O)CSc1nc(COc2ccccc2)nc2ccccc12	none
Cn1c(=O)c(C(=O)CN2CCCc3ccccc32)c(N)n(Cc2ccccc2)c1=O	CHOP inh 77
CCOC(=O)N1CCN(CC(=O)Nc2sc(CC)cc2C(=O)c2ccc(OC)cc2)CC1	none (no result: Autophagy HCS, Lmaj promast, MT stabilize HCS)
COc1cc(/C=C/c2nc3ccc([N+](=O)[O-])cc3s2)ccc1OCC(=O)O	none (no result: Autophagy HCS, Lmaj promast, MT stabilize HCS)
COc1ccccc1C(=O)N=Nc1c(O)[nH]c2ccc([N+](=O)[O-])cc12	Autophagy HCS active
COC(=O)C1=C(C)NC(C)=C(C(=O)OC)C1c1cc2cc(C)ccc2[nH]c1=O	none
O=C(NC1CCCc2ccccc21)C1CCN(S(=O)(=O)c2ccccc2)CC1 (centres undefined)	none
CCOC(=O)c1csc(NC(=O)COc2ccc(Cl)cc2Cl)n1	CHOP inh 71 (no result: b-catenin transl)
CCOc1ccc(/C=C/C(O)=C2/C(=O)N(C)C3(C)CC2c2ccccc2O3)cc1OC (centres undefined)	Lmaj promast 65, MT stabilize HCS 15
O=C(CCCN1C(=O)/C(=C\c2cccs2)SC1=S)Nc1ccccn1	none
CCN(CC)S(=O)(=O)c1ccc(C(=O)NC(=S)N(CCC#N)Cc2cccnc2)cc1	none
COC(=O)c1c(C)oc2ccc(N(C(=O)c3ccncc3)S(=O)(=O)c3ccc4ccccc4c3)cc12	MT stabilize HCS 27
CCOC(=O)c1cnn(-c2nc(-c3ccc(C)cc3)cs2)c1C(F)(F)F	MT stabilize HCS 29
CCCc1c(C)nn(C(=O)/C(C#N)=N/Nc2ccccc2[N+](=O)[O-])c1C	none
CCC1=Nc2cc(C(=O)NCc3ccco3)ccc2Sc2ccccc21	Lmaj promast 70, b-catenin transl 55, MT stabilize HCS 24
CCOC(=O)COc1cccc2c(=O)n(CC(=O)NCc3ccc(F)cc3)ccc12	b-catenin transl 74 (no result: Autophagy HCS, Lmaj promast, MT stabilize HCS)
COc1cc(C(=O)Nc2ccc(S(=O)(=O)N3CCc4ccccc43)cc2)cc(OC)c1OC	none
COCCOC(=O)/C(C#N)=C/c1cn(Cc2ccccc2)nc1-c1cccnc1	none
COC(=O)[C@@]1(Cc2ccc(OC)cc2)[C@H]2c3cc(C(=O)N4CCCC4)n(Cc4ccc(C)o4)c3C[C@H]2CN1C(=O)c1ccccc1	Lmaj promast 53.2
Cc1cc(C)c(COc2ccc(/C=N/n3c(C)n[nH]c3=S)cc2)c(C)c1	none
CCC(CC)COC(=O)C(C#N)c1nc2ccccc2nc1N1CCN(CC)CC1 (centres undefined)	Lmaj promast 100
COc1ccc([N+](=O)[O-])cc1NC(=O)c1ccc(N2C(=O)CCC2=O)cc1	none (no result: Autophagy HCS, Lmaj promast, MT stabilize HCS)
O=C(OCC(=O)N1CCN(C(=O)c2ccco2)CC1)c1ccccc1	none
Cc1cccc(N=C2NN=C(c3c(C)[nH]c4ccccc34)CS2)c1	CHOP inh 72
O=C(Nc1ccc(F)cc1)C1=CC(=O)N2CCN=C2S1	none
